≈ marks a conversion by molar mass, not a printed value.
Legend:
Candida albicans [1] = assay: Inhibition of ABC efflux pumps in fluconazole resistant Candida albicans 167-2 assessed as reduction in energy-dependent rhodamine 6G efflux in presence of 0.1 M glucose after 25 mins […] relative to control
Candida albicans [2] = assay: Antifungal activity against fluconazole susceptible Candida albicans 0079gr in presence of fluconazole by CLSI protocol based broth microdilution method; assay type: functional
Candida albicans [3] = assay: Inhibition of ABC efflux pumps in fluconazole susceptible Candida albicans 0079gr assessed as reduction in energy-dependent rhodamine 6G efflux in presence of 0.1 M glucose after 25 mins by fluorescence assay relative to control
Summary of the method: (§1)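 Cells grown in TSB at 37 °C for 8 h, washed, resuspended in glucose-free PBS at 1 × 10^8 cells. De-energized 45 min with 5 mM deoxyglucose plus 5 mM dinitrophenol. […] Washed, sampled 5–25 min, then 0.1 M glucose added. Absorbance 527 nm, R6G from standard curve.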

Candida albicans [4] = assay: Antifungal activity against fluconazole resistant Candida albicans 167-1 in presence of fluconazole by CLSI protocol based broth microdilution method; assay type: functional
Summary of the method: (§2)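 Checkerboard-style combination with fluconazole at a 1 : 1 ratio, over concentrations 2–4 fold below each agent's MIC alone, by CLSI broth microdilution. Fractional inhibitory concentration index calculated and interpreted as synergy (<0.5), additive (0.5–1), indifferent or antagonistic.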

Candida albicans [5] = assay: Antifungal activity against fluconazole susceptible Candida albicans 004gr in presence of fluconazole by CLSI protocol based broth microdilution method; assay type: functional
Candida albicans [6] = assay: Antifungal activity against fluconazole resistant Candida albicans 167-1 by CLSI protocol based broth microdilution method; assay type: functional
Summary of the method: (§3)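 Broth microdilution per CLSI M27-A3 against clinical C. albicans isolates. Strains sub-cultured at least twice on Tryptone Soya Agar, 37 °C, 48 h. Compounds dissolved in DMSO at 2000 μg mL–1 stock. Fluconazole positive control, plus culture, media and vehicle controls. Run in duplicate; MIC in μg mL–1.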

Candida albicans [7] = assay: Antifungal activity against fluconazole resistant Candida albicans A171 by CLSI protocol based broth microdilution method; assay type: functional; summary of the method: as §3
Candida albicans [8] = assay: Inhibition of ABC efflux pumps in fluconazole resistant Candida albicans A171 assessed as reduction in energy-dependent rhodamine 6G efflux in presence of 0.1 M glucose after 25 mins by fluorescence assay relative to control; summary of the method: as §1
Candida albicans [9] = assay: Antifungal activity against fluconazole susceptible Candida albicans 002B1 in presence of fluconazole by CLSI protocol based broth microdilution method; assay type: functional
Candida albicans [10] = assay: Antifungal activity against fluconazole susceptible Candida albicans 003gr by CLSI protocol based broth microdilution method; assay type: functional
Summary of the method: (§4)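 Clinical isolates and control strain subcultured at least twice on TSA, 37 °C, 48 h. MICs by CLSI M27-A3 broth microdilution; compounds dissolved in DMSO to 2000 μg mL–1 stock. Fluconazole positive control, culture, media and DMSO vehicle controls in each run. Duplicate experiments; MIC in μg mL–1.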

Candida albicans [11] = assay: Down regulation of ERG11 gene expression in fluconazole resistant Candida albicans A171 at MIC after 2 hrs by qRT PCR analysis relative to control; assay type: functional
Summary of the method: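 Cells exposed 2 h to test agents at MIC. Total RNA isolated, cDNA synthesized, qPCR for ERG11 with ACT1 as endogenous control. Triplicate independent experiments, reported as mean ± standard deviation.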

Candida albicans [12] = assay: Antifungal activity against fluconazole susceptible Candida albicans 004B1 by CLSI protocol based broth microdilution method; assay type: functional; summary of the method: as §4
Candida albicans [13] = assay: Down regulation of ERG11 gene expression in fluconazole susceptible Candida albicans ATCC 90028 at MIC after 2 hrs by qRT PCR analysis relative to control; assay type: functional
Summary of the method: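 Cells exposed to compound at MIC for 2 h; total RNA isolated, cDNA synthesised, ERG11 measured by real-time qPCR with ACT1 as endogenous control. Triplicate independent experiments; mean ± standard deviation.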

Candida albicans [14] = assay: Inhibition of ABC efflux pumps in fluconazole susceptible Candida albicans 003gr assessed as reduction in energy-dependent rhodamine 6G efflux in presence of 0.1 M glucose after 25 mins […] relative to control
Candida albicans [15] = assay: Inhibition of ergosterol biosynthesis in fluconazole resistant Candida albicans A171 at 0.5 to 1 times MIC relative to control; assay type: functional
Summary of the method: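 Total sterols quantified by alcoholic KOH extraction in cells grown in 50 ml TSB with compounds at MIC and ½ MIC; untreated and 8 μg mL–1 fluconazole controls. Spectral scan; ergosterol content from A281.5 and A230 absorbances, dilution factor and pellet weight, correcting for 24(28) DHE.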

Candida albicans [16] = assay: Antifungal activity against fluconazole susceptible Candida albicans 004B1 in presence of fluconazole by CLSI protocol based broth microdilution method; assay type: functional
Candida albicans [17] = assay: Inhibition of ergosterol biosynthesis in fluconazole susceptible Candida albicans ATCC 90028 at 0.5 to 1 times MIC relative to control; assay type: functional
Summary of the method: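 ATCC90028 grown in 50 ml TSB with MIC and ½ MIC of compound; untreated and 8 μg mL–1 fluconazole controls. Sterols extracted by alcoholic KOH method and spectrophotometrically scanned; ergosterol % calculated from A281.5 and A230 (E values 290 and 518) with dilution factor, per pellet weight.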

Candida albicans [18] = assay: Inhibition of ABC efflux pumps in fluconazole susceptible Candida albicans 004B1 assessed as reduction in energy-dependent rhodamine 6G efflux in presence of 0.1 M glucose after 25 mins by fluorescence assay relative to control; summary of the method: as §1
Candida albicans [19] = assay: Inhibition of ABC efflux pumps in fluconazole susceptible Candida albicans 002B1 assessed as reduction in energy-dependent rhodamine 6G efflux in presence of 0.1 M glucose after 25 mins […] relative to control
Candida albicans [20] = assay: Antifungal activity against fluconazole resistant Candida albicans A171 in presence of fluconazole by CLSI protocol based broth microdilution method; assay type: functional; summary of the method: as §2
Candida albicans [21] = assay: Antifungal activity against fluconazole susceptible Candida albicans 004gr by CLSI protocol based broth microdilution method; assay type: functional; summary of the method: as §4
Candida albicans [22] = assay: Antifungal activity against fluconazole resistant Candida albicans 167-2 in presence of fluconazole by CLSI protocol based broth microdilution method; assay type: functional; summary of the method: as §2
Candida albicans [23] = assay: Antifungal activity against fluconazole susceptible Candida albicans 0079gr by CLSI protocol based broth microdilution method; assay type: functional; summary of the method: as §4
Candida albicans [24] = assay: Antifungal activity against fluconazole resistant Candida albicans 167-2 by CLSI protocol based broth microdilution method; assay type: functional; summary of the method: as §3
Candida albicans [25] = assay: Inhibition of ABC efflux pumps in fluconazole susceptible Candida albicans 004gr assessed as reduction in energy-dependent rhodamine 6G efflux in presence of 0.1 M glucose after 25 mins by fluorescence assay relative to control; summary of the method: as §1
Candida albicans [26] = assay: Antifungal activity against Candida albicans ATCC 90028 in presence of fluconazole by CLSI protocol based broth microdilution method; assay type: functional
Candida albicans [27] = assay: Inhibition of ABC efflux pumps in fluconazole resistant Candida albicans 167-1 assessed as reduction in energy-dependent rhodamine 6G efflux in presence of 0.1 M glucose after 25 mins […] relative to control
Candida albicans [28] = assay: Antifungal activity against fluconazole susceptible Candida albicans 0072gr by CLSI protocol based broth microdilution method; assay type: functional; summary of the method: as §4
Candida albicans [29] = assay: Antifungal activity against fluconazole susceptible Candida albicans 0072gr in presence of fluconazole by CLSI protocol based broth microdilution method; assay type: functional
Candida albicans [30] = assay: Inhibition of ABC efflux pumps in fluconazole susceptible Candida albicans 0072gr assessed as reduction in energy-dependent rhodamine 6G efflux in presence of 0.1 M glucose after 25 mins […] relative to control
Candida albicans [31] = assay: Antifungal activity against Candida albicans ATCC 90028 by CLSI protocol based broth microdilution method; assay type: functional; summary of the method: as §4
Candida albicans [32] = assay: Antifungal activity against fluconazole susceptible Candida albicans 003gr in presence of fluconazole by CLSI protocol based broth microdilution method; assay type: functional
Candida albicans [33] = assay: Antifungal activity against fluconazole susceptible Candida albicans 002B1 by CLSI protocol based broth microdilution method; assay type: functional; summary of the method: as §4

## S=C1NC(c2ccccc2)=CC(c2ccc(C3C=C(c4ccccc4)NC(=S)N3)cc2)N1 (centres undefined)
Candida albicans [1]
  inhibition: 28%
Candida albicans [2]
  fractional inhibitory concentration index (FICI): 0.127
Candida albicans [3]
  inhibition: 28%
Candida albicans [4]
  fractional inhibitory concentration index (FICI): 0.25 - 0.251
Candida albicans [5]
  fractional inhibitory concentration index (FICI): 0.13 - 0.31
Candida albicans [6]
  MIC: 2 µg/mL (≈ 4.4 µM)
Candida albicans [7]
  MIC: 2 µg/mL (≈ 4.4 µM)
Candida albicans [8]
  inhibition: 28%
Candida albicans [9]
  fractional inhibitory concentration index (FICI): 0.13 - 0.31
Candida albicans [10]
  MIC: 0.125 to 1 µg/mL (≈ 0.275 to 2.2 µM)
Candida albicans [11]
  fold change (FC): 1.25 - 10
Candida albicans [12]
  MIC: 0.125 to 1 µg/mL (≈ 0.275 to 2.2 µM)
Candida albicans [13]
  fold change (FC): 1.5 - 13
Candida albicans [14]
  inhibition: 28%
Candida albicans [15]
  inhibition (INH): 49 - 94%
Candida albicans [16]
  fractional inhibitory concentration index (FICI): 0.13 - 0.31
Candida albicans [17]
  inhibition (INH): 66 - 99%
Candida albicans [18]
  inhibition: 28%
Candida albicans [19]
  inhibition: 28%
Candida albicans [20]
  fractional inhibitory concentration index (FICI): 0.25 - 0.251
Candida albicans [21]
  MIC: 0.125 to 1 µg/mL (≈ 0.275 to 2.2 µM)
Candida albicans [22]
  fractional inhibitory concentration index (FICI): 0.25 - 0.251
Candida albicans [23]
  MIC: 0.125 to 1 µg/mL (≈ 0.275 to 2.2 µM)
Candida albicans [24]
  MIC: 2 µg/mL (≈ 4.4 µM)
Candida albicans [25]
  inhibition: 28%
Candida albicans [26]
  fractional inhibitory concentration index (FICI): 0.13 - 0.31
Candida albicans [27]
  inhibition: 28%
Candida albicans [28]
  MIC: 0.125 to 1 µg/mL (≈ 0.275 to 2.2 µM)
Candida albicans [29]
  fractional inhibitory concentration index (FICI): 0.13 - 0.31
Candida albicans [30]
  inhibition: 28%
Candida albicans [31]
  MIC: 0.125 to 1 µg/mL (≈ 0.275 to 2.2 µM)
Candida albicans [32]
  fractional inhibitory concentration index (FICI): 0.13 - 0.31
Candida albicans [33]
  MIC: 0.125 to 1 µg/mL (≈ 0.275 to 2.2 µM)

## O=C(/C=C/c1ccccc1)c1ccccc1 [CHALCONE]
Candida albicans [1]
  inhibition: < 20%
Candida albicans [2]
  fractional inhibitory concentration index (FICI): 0.75 - 4.38
Candida albicans [3]
  inhibition: < 20%
Candida albicans [4]
  fractional inhibitory concentration index (FICI): 0.562 - 0.62
Candida albicans [5]
  fractional inhibitory concentration index (FICI): 0.75 - 4.38
Candida albicans [6]
  MIC: 31 to 62 µg/mL (≈ 149 to 298 µM)
Candida albicans [7]
  MIC: 31 to 62 µg/mL (≈ 149 to 298 µM)
Candida albicans [8]
  inhibition: < 20%
Candida albicans [9]
  fractional inhibitory concentration index (FICI): 0.75 - 4.38
Candida albicans [10]
  MIC: 31 to 62 µg/mL (≈ 149 to 298 µM)
Candida albicans [12]
  MIC: 31 to 62 µg/mL (≈ 149 to 298 µM)
Candida albicans [14]
  inhibition: < 20%
Candida albicans [15]
  inhibition (INH): 49 - 94%
Candida albicans [16]
  fractional inhibitory concentration index (FICI): 0.75 - 4.38
Candida albicans [17]
  inhibition (INH): 66 - 99%
Candida albicans [18]
  inhibition: < 20%
Candida albicans [19]
  inhibition: < 20%
Candida albicans [20]
  fractional inhibitory concentration index (FICI): 0.562 - 0.62
Candida albicans [21]
  MIC: 31 to 62 µg/mL (≈ 149 to 298 µM)
Candida albicans [22]
  fractional inhibitory concentration index (FICI): 0.562 - 0.62
Candida albicans [23]
  MIC: 31 to 62 µg/mL (≈ 149 to 298 µM)
Candida albicans [24]
  MIC: 31 to 62 µg/mL (≈ 149 to 298 µM)
Candida albicans [25]
  inhibition: < 20%
Candida albicans [26]
  fractional inhibitory concentration index (FICI): 0.75 - 4.38
Candida albicans [27]
  inhibition: < 20%
Candida albicans [28]
  MIC: 31 to 62 µg/mL (≈ 149 to 298 µM)
Candida albicans [29]
  fractional inhibitory concentration index (FICI): 0.75 - 4.38
Candida albicans [30]
  inhibition: < 20%
Candida albicans [31]
  MIC: 31 to 62 µg/mL (≈ 149 to 298 µM)
Candida albicans [32]
  fractional inhibitory concentration index (FICI): 0.75 - 4.38
Candida albicans [33]
  MIC: 31 to 62 µg/mL (≈ 149 to 298 µM)

— ChEMBL document CHEMBL4257459, “Synergistic antifungal effect of cyclized chalcone derivatives and fluconazole against Candida albicans” (2017)
